What was measured:
[1] = target: D(2) dopamine receptor (Homo sapiens) (UniProt P14416); assay: Displacement of [3H]-N-methylspiperone from human dopamine D2 receptor by liquid scintillation counting method; parameters: concentration or dose not given beside the values; details: concentration not given here
How it was run: (§1)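 Binding assays run by the NIMH Psychoactive Drug Screening Program (PDSP) using its previously reported methods and radioligands. Affinity is given as Ki.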

D(4) dopamine receptor = target: T1, D(4) dopamine receptor (Rattus norvegicus, UniProt P30729)
T1 sequence (P30729 whole entry): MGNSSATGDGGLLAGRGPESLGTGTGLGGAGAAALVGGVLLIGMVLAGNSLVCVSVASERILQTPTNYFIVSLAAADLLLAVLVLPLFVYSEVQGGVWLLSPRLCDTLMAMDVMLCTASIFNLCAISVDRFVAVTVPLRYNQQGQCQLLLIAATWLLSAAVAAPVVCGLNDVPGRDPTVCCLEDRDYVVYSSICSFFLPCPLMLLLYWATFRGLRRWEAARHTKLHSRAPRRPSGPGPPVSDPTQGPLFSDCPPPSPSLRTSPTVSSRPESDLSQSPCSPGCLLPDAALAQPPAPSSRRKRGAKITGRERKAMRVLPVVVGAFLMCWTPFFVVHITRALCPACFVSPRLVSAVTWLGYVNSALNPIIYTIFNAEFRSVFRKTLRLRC

[2] = target: T2, 5-hydroxytryptamine receptor 2C (Homo sapiens, UniProt P28335); assay: Displacement of [3H]-mesulergine from human 5-HT2C receptor by liquid scintillation counting method; details: for inhibition (INH): human; how it was run: as §1
T2 sequence (P28335 whole entry): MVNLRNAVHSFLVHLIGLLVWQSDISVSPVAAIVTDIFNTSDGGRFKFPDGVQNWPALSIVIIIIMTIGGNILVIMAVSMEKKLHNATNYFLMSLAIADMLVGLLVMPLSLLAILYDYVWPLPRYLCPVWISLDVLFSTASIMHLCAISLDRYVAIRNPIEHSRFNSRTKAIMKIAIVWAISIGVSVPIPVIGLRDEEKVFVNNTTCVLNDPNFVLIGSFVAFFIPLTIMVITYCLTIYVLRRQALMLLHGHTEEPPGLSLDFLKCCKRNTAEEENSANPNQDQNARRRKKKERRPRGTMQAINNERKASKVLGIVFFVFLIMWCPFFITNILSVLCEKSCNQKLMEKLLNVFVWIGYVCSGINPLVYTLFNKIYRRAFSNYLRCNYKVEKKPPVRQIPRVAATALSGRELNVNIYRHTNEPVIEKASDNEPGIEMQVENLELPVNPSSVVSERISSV

[3] = target: D(3) dopamine receptor (Homo sapiens) (UniProt P35462); assay: Displacement of [3H]-N-methylspiperone from human dopamine D3 receptor by liquid scintillation counting method; details: concentration not given here; how it was run: as §1
[4] = target: T3, 5-hydroxytryptamine receptor 1A (Homo sapiens) (UniProt P08908); assay: Displacement of [3H]-8-OH-DPAT from human 5-HT1A receptor by liquid scintillation counting method; details: concentration not given here; how it was run: as §1
T3 sequence (whole entry): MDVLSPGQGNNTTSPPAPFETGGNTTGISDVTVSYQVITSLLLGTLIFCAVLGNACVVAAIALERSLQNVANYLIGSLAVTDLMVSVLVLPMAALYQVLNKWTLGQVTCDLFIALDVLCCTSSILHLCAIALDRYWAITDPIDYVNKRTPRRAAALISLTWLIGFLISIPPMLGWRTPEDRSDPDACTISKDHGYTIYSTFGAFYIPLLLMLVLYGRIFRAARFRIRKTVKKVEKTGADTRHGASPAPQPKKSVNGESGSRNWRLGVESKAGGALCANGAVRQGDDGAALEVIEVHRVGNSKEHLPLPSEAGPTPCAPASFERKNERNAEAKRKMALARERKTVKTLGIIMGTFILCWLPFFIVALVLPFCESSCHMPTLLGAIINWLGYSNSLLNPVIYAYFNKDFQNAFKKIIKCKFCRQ

[5] = target: 5-hydroxytryptamine receptor 2A (Homo sapiens, UniProt P28223); assay: Displacement of [3H]-ketanserin from human 5-HT2A receptor by liquid scintillation counting method; details: for inhibition: concentration not given here; how it was run: as §1
[6] = target: 5-hydroxytryptamine receptor 7 (Homo sapiens) (UniProt P34969); assay: Displacement of [3H]-LSD from human 5-HT7 receptor by liquid scintillation counting method; details: concentration not given here; how it was run: as §1
[7] = target: 5-hydroxytryptamine receptor 2B (Homo sapiens, UniProt P41595); assay: Displacement of [3H]-LSD from human 5-HT2B receptor by liquid scintillation counting method; how it was run: as §1
Histamine H1 receptor = Histamine H1 receptor (Homo sapiens, UniProt P35367); assay: Displacement of [3H]-pyrilamine from human histamine H1 receptor by liquid scintillation counting method; how it was run: as §1
Sequence of Histamine H1 receptor (P35367 whole entry): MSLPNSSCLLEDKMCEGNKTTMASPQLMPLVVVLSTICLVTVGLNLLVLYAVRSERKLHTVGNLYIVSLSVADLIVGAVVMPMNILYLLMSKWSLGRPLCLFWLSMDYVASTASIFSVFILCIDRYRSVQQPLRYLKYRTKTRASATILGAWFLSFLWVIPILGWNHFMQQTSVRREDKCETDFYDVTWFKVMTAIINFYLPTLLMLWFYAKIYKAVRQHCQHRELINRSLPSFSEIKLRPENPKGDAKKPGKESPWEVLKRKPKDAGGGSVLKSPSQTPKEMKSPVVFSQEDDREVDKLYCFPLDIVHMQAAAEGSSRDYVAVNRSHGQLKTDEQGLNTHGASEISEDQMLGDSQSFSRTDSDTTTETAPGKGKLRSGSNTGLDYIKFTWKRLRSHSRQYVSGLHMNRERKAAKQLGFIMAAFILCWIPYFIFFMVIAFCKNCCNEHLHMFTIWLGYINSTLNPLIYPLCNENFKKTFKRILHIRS

Sequence of 5-hydroxytryptamine receptor 2A (P28223 whole entry): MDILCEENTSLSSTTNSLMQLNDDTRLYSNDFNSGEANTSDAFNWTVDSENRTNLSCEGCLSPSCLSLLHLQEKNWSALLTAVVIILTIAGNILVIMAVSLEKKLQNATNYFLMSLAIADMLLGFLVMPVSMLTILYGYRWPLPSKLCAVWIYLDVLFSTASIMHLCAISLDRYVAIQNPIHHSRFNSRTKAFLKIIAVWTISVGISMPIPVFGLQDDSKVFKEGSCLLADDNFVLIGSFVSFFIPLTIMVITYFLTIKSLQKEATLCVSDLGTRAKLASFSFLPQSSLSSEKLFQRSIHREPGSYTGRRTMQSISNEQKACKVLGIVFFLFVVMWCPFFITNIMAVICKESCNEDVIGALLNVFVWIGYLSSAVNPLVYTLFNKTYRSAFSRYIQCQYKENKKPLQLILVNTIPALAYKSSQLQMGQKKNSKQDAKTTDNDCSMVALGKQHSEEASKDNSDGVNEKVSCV
Sequence of D(2) dopamine receptor (Homo sapiens) (P14416 whole entry): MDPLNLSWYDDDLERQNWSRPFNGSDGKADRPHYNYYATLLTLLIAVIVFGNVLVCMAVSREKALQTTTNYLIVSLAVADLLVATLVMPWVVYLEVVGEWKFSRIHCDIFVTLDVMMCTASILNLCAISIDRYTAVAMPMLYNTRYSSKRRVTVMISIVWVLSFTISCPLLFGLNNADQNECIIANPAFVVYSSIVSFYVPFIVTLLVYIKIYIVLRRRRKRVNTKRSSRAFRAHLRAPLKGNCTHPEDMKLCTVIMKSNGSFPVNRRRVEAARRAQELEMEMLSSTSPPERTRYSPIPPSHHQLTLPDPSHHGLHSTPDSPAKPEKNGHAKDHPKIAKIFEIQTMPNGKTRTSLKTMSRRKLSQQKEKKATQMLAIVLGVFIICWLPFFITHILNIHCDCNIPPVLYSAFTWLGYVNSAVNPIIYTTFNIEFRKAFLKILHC
Sequence of 5-hydroxytryptamine receptor 2B (P41595 whole entry): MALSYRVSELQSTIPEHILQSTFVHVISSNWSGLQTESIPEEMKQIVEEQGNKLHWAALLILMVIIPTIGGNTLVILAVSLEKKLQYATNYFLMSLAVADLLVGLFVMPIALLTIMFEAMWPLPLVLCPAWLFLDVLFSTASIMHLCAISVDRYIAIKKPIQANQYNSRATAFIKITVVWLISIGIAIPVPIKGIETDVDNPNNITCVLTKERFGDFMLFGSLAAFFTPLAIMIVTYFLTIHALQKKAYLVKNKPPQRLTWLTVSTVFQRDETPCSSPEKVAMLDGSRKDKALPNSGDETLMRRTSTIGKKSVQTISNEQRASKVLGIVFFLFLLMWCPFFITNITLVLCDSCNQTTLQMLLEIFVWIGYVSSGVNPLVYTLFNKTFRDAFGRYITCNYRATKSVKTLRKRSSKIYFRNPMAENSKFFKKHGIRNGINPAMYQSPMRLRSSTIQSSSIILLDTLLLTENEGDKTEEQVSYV
Sequence of 5-hydroxytryptamine receptor 7 (Homo sapiens) (P34969 whole entry): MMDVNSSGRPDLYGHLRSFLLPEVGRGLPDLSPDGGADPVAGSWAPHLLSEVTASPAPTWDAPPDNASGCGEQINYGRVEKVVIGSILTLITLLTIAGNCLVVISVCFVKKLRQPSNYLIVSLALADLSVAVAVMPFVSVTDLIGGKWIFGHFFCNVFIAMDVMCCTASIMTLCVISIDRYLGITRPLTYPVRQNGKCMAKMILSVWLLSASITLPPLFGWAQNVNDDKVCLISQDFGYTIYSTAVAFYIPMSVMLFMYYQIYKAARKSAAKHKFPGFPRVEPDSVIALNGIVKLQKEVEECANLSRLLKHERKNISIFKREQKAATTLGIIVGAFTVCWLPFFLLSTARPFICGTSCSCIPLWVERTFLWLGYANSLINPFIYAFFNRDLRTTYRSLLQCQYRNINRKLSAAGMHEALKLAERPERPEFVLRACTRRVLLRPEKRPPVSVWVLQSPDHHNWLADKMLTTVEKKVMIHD
Sequence of D(3) dopamine receptor (Homo sapiens) (P35462 whole entry): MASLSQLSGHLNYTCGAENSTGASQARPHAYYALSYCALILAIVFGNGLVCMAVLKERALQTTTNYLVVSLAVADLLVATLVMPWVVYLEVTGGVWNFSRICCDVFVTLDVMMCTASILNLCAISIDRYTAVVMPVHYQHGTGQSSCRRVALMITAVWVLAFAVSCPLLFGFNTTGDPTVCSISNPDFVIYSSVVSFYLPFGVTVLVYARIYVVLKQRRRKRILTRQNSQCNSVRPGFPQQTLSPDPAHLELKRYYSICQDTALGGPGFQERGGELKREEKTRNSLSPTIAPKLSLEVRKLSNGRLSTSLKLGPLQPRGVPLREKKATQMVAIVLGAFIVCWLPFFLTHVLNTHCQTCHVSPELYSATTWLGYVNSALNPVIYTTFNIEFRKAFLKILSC

SMILES: c1ccc2c(c1)CCN(CCCc1nc3ccccc3s1)C2
- inhibition [1]: < 50%
- Ki (D(4) dopamine receptor): 41 nM

SMILES: O=C1c2ccc(F)cc2CC1CCN1CCc2ccccc2C1 (centres undefined)
- Ki (D(4) dopamine receptor): 251 nM
- inhibition (INH) [2]: < 50%

SMILES: Clc1ccc2sc(CCCCN3CCC4CCCCC4C3)nc2c1 (centres undefined)
- Ki (D(4) dopamine receptor): 37 nM

SMILES: O=C(CCCN1CCCc2ccccc21)c1ccc(Cl)cc1
- inhibition [3]: < 50%
- inhibition [1]: < 50%
- inhibition [4]: < 50%
- inhibition [5]: < 50%
- inhibition [6]: < 50%
- inhibition (INH) [7]: < 50%
- inhibition (INH) (Histamine H1 receptor): < 50%

SMILES: Cl.O=C(CCCN1CCCCc2ccccc21)c1ccc(Cl)cc1
- inhibition [3]: < 50%
- inhibition [1]: < 50%
- inhibition [4]: < 50%
- inhibition [5]: < 50%
- inhibition [6]: < 50%
- inhibition (INH) [7]: < 50%
- inhibition (INH) [2]: < 50%
- inhibition (INH) (Histamine H1 receptor): < 50%

SMILES: COc1cc2c(cc1OC)CN(CCCCc1nc3cc(Cl)ccc3s1)CC2
- Ki (D(4) dopamine receptor): 272 nM

SMILES: O=C1c2ccc(Cl)cc2CC1CCN1CCc2ccccc2C1 (centres undefined)
- Ki (D(4) dopamine receptor): 50 nM

SMILES: C1=C(CCN2CCc3ccccc3C2)Cc2ccccc21
- inhibition [1]: < 50%
- Ki (D(4) dopamine receptor): 194 nM
- inhibition (INH) [2]: < 50%
- inhibition (INH) (Histamine H1 receptor): < 50%

SMILES: CC1(C)CC(=O)N(CCCCN2CCc3ccccc3C2)C(=O)C1.Cl
- inhibition [1]: < 50%
- inhibition [4]: < 50%
- inhibition [5]: < 50%
- inhibition [6]: < 50%
- inhibition (INH) [7]: < 50%
- inhibition (INH) [2]: < 50%
- inhibition (INH) (Histamine H1 receptor): < 50%

SMILES: O=C1Cc2cc(C(=O)CCCN3CCc4ccccc4C3)ccc2N1
- Ki (D(4) dopamine receptor): 3340 nM
- inhibition (INH) (Histamine H1 receptor): < 50%

SMILES: Cl.Clc1ccc(C(=CCCN2CCc3ccccc3C2)c2ccc(Cl)cc2)cc1
- inhibition [1]: < 50%
- inhibition [4]: < 50%
- inhibition [5]: < 50%
- inhibition (INH) [7]: < 50%

SMILES: C1=C(CCN2CCc3ccccc3C2)CCc2ccccc21
- Ki (D(4) dopamine receptor): 140 nM

SMILES: Clc1cccc2c1CN(CCCCc1nc3ccccc3s1)CC2
- Ki (D(4) dopamine receptor): 129 nM

SMILES: O=C(CCCN1CCCc2ccccc2C1)c1ccc(Cl)cc1
- Ki (D(4) dopamine receptor): 442 nM

SMILES: CC1(C)CC(=O)N(CCCCN2Cc3ccccc3C2)C(=O)C1
- Ki (D(4) dopamine receptor): > 10000 nM

SMILES: Cl.Cl.c1ccc2c(c1)CCN(CCCc1nc3ccccc3[nH]1)C2
- Ki (D(4) dopamine receptor): 127 nM
- Ki [5]: > 10000 nM
- inhibition (INH) [7]: < 50%
- Ki [2]: > 10000 nM

SMILES: O=C(CCCN1CCc2ccccc2CC1)c1ccc(Cl)cc1
- Ki (D(4) dopamine receptor): 82 nM

SMILES: O=C1c2ccccc2CC1CCN1CCc2ccccc2C1 (centres undefined)
- Ki (D(4) dopamine receptor): 1100 nM

— ChEMBL document CHEMBL3862017, “Synthesis and evaluation of the structural elements in alkylated tetrahydroisoquinolines for binding to CNS receptors” (Bioorg Med Chem, 2016)
